In publication PMC8592089 (SLAS discovery : advancing life sciences R & D, 2020):
Entries after “also recorded” stand apart in the source; their conditions may differ. Where two headings read alike, the source gives them in different places.

T1: PABPN1 (Homo sapiens, UniProt Q86U42)
T1 sequence (Q86U42 1-306): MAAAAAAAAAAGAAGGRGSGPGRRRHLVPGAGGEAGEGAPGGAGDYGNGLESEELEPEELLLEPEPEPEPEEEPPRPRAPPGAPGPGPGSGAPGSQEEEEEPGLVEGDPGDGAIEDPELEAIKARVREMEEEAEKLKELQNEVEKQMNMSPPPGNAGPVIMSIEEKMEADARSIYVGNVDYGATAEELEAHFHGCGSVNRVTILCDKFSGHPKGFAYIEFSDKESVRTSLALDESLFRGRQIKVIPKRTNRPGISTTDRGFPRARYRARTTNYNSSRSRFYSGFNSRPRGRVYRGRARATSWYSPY

T2: PABPN1 (UniProt Q86U42 1-306)
T2 sequence: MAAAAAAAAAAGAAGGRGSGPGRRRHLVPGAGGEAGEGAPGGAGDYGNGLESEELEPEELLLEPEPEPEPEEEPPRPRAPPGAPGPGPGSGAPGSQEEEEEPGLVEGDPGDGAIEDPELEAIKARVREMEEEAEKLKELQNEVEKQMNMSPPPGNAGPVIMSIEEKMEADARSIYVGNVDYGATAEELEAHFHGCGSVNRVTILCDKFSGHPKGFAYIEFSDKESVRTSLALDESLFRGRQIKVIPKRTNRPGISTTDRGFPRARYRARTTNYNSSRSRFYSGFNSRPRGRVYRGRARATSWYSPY

T3: MSUT2 ZF (zinc finger domain) (UniProt Q6PJT7 595-719)
T3 sequence: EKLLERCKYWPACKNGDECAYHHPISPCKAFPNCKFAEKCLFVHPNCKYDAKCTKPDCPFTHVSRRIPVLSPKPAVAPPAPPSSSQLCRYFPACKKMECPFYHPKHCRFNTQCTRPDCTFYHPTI


Columns and labels:
MSUT2 [1] = assay: Fluorescence polarization orthogonal assay, FAM-poly; format: binding
How it was run: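 GST-MSUT2 zinc finger (E. coli BL21(DE3), glutathione-purified) at 125 nM was mixed with 10 nM FAM-poly(A) RNA in PBS, and compound was added. Incubation was 20 min at room temperature, protected from light. Read at ex 485/20, em 528/20; buffer-only background was subtracted and polarization calculated as (F∥−F⊥)/(F∥+F⊥). A parallel run included DTT. N=3 without DTT, N=2 with DTT.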

PABPN1 [2] = target: T1, PABPN1; assay: AlphaScreen specificity counterscreen against PABPN1; format: binding; settings: AlphaScreen IC50 MSUT2 compared with PABPN1, in words
How it was run: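 GST-tagged PABPN1 and MSUT2 zinc-finger construct were expressed in E. coli BL21(DE3) and purified on glutathione-sepharose. AlphaScreen was run in AlphaLISA universal buffer plus 100 mM NaCl with donor beads (10 μg/mL), 250 nM biotinylated poly(A) RNA and 250 nM GST-MSUT2. Compound was pin-added, incubated 30 min at RT in the dark, then acceptor beads were added for 60 min. IC50 was from a four-parameter fit, N=3.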

HEK-293 cells = assay: Cytotoxicity screen, CellTiter-Glo cell viability; format: cell-based, human; settings: HEK cell model, in words
MSUT2 [3] = settings: read-out: Kd of MSUT2 for poly(A); cited from earlier work
PABPN1 [4] = target: T2, PABPN1; assay: competition
[5] = target: T3, MSUT2 ZF (zinc finger domain); assay: competition
[6] = read-out: IC50 (FP = FP assay), without DTT, 125 nM MSUT2, 10 nM FAM-RNA
[7] = read-out: IC50 (FP+DTT = FP in the presence of reducing agent DTT), with DTT

Row | IC50 (MSUT2 [1]; [6]) [nM] | IC50 (MSUT2 [1]; [7]) [nM] | Specificity for MSUT2 versus PABPN1 (PABPN1 [2]) | Molecule | Effect on cell viability (toxicity) (HEK-293 cells) | also measured
1 | 1320 | 1560 | low specificity for MSUT2 | O=C1C(Cl)=C(Cl)C(=O)c2c(O)ccc(O)c21 [2,3-Dichloro-5,8-dihydroxynapthoquinone, 2,3-dichloro-5,8-dihydroxynapthoquinone] |  | 
2 |  |  |  | O=c1c2ccccc2[se]n1-c1ccccc1 [ebselen] |  | Inhibitory effect in FP assay in the presence of DTT (MSUT2 [1]; with reducing agent DTT): abolished the inhibitory effect
3 |  |  |  | poly(A) |  | Kd (MSUT2 [3]): 60 ± 15 nM
4 | 7110 | 7190 | nonspecifically inhibited MSUT2 | O=C(O)C1=CC(=C(c2ccc(O)c(C(=O)O)c2)c2ccc(O)c(C(=O)O)c2)C=CC1=O [Aurin tricarboxylic acid, aurin tricarboxylic acid] | relatively high toxicity at high concentrations | 
5 |  |  |  | AAAAAAAAAAAAAAA (ssRNA) [unlabeled poly(A) 15-mer] |  | IC50 (PABPN1 [4]): 803 nM; IC50 [5]: 198 nM

Row | Molecule | IC50 (MSUT2 [1]; [6]) [nM] | IC50 (MSUT2 [1]; [7]) [nM] | Specificity for MSUT2 versus PABPN1 (PABPN1 [2]) | Effect on cell viability (toxicity) (HEK-293 cells) | also measured
6 | O=S(=O)(O)c1cc(N=C=S)ccc1C=Cc1ccc(N=C=S)cc1S(=O)(=O)O [DIDS, 4,4′-diisothiocyanostilbene-2,2′-sulfonic acid] | 6320 | 6020 | low specificity for MSUT2; also recorded: twofold reduction in potency against PABPN1 | relatively nontoxic at all doses tested | 
